{"source": "paper PMC10339703", "about": "(Clinical and Translational Science, 2023)", "key": {"healthy subjects": {"system": "healthy subjects", "test": "Safety and tolerability", "assay_type": "in vivo, human", "conditions": "for subjects with ADRs, percentage: SAD", "in_short": "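Randomized, double-blind, placebo-controlled (6:2, n = 8/cohort) single oral doses in healthy adults after ≥10 h fast, with sentinel pair observed 24 h first. TEAEs were graded by nature, incidence, severity, seriousness and outcome, coded in MedDRA 23.0. ADR: any AE whose causality to test compound could not be ruled out. Labs, vital signs, examinations and 12-lead ECGs were also monitored.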"}, "[1]": {"test": "In vitro Caco-2 permeability", "assay_type": "in vitro ADME", "conditions": "human"}, "monkeys": {"system": "monkeys", "test": "Multiple-dose toxicity study up to 28 days in monkeys", "assay_type": "in vivo"}, "[2]": {"conditions": "SAD study, all subjects who received bersiporocin"}}, "note": "“Also recorded” adds a separate entry of the source.", "data": [{"molecule": "O[C@H]1CCCN[C@@H]1CCCn1cnc2c(Cl)c(Cl)ccc21", "note": "[Bersiporocin]", "values": [{"measurement": "Vertigo (ADR), subjects n (%)", "setting": "healthy subjects; SAD single 300 mg capsule", "result": 0}, {"measurement": "Vomiting (ADR), number of events", "setting": "healthy subjects; SAD single 300 mg capsule", "result": 3}, {"measurement": "Vomiting (ADR), subjects n (%)", "setting": "healthy subjects; SAD single 300 mg capsule", "result": "3 (50.0)"}, {"measurement": "ADRs, number of events", "setting": "healthy subjects; SAD single 500 mg tablet", "result": 23}, {"measurement": "Abdominal discomfort (ADR), subjects n (%)", "setting": "healthy subjects; SAD single 500 mg tablet", "result": 0}, {"measurement": "Abdominal distension (ADR), subjects n (%)", "setting": "healthy subjects; SAD single 500 mg tablet", "result": 0}, {"measurement": "Abdominal pain (ADR), number of events", "setting": "healthy subjects; SAD single 500 mg tablet", "result": 1}, {"measurement": "Abdominal pain (ADR), subjects n (%)", "setting": "healthy subjects; SAD single 500 mg tablet", "result": "1 (16.7)"}, {"measurement": "Abdominal pain upper (ADR), number of events", "setting": "healthy subjects; SAD single 500 mg tablet", "result": 1}, {"measurement": "Abdominal pain upper (ADR), subjects n (%)", "setting": "healthy subjects; SAD single 500 mg tablet", "result": "1 (16.7)"}, {"measurement": "Constipation (ADR), number of events", "setting": "healthy subjects; SAD single 500 mg tablet", "result": 1}, {"measurement": "Constipation (ADR), subjects n (%)", "setting": "healthy subjects; SAD single 500 mg tablet", "result": "1 (16.7)"}, {"measurement": "Decreased appetite (ADR), number of events", "setting": "healthy subjects; SAD single 500 mg tablet", "result": 1}, {"measurement": "Decreased appetite (ADR), subjects n (%)", "setting": "healthy subjects; SAD single 500 mg tablet", "result": "1 (16.7)"}, {"measurement": "Diarrhea (ADR), number of events", "setting": "healthy subjects; SAD single 500 mg tablet", "result": 4}, {"measurement": "Diarrhea (ADR), subjects n (%)", "setting": "healthy subjects; SAD single 500 mg tablet", "result": "4 (66.7)"}, {"measurement": "Dysgeusia (ADR), subjects n (%)", "setting": "healthy subjects; SAD single 500 mg tablet", "result": 0}, {"measurement": "Epigastric discomfort (ADR), number of events", "setting": "healthy subjects; SAD single 500 mg tablet", "result": 1}, {"measurement": "Epigastric discomfort (ADR), subjects n (%)", "setting": "healthy subjects; SAD single 500 mg tablet", "result": "1 (16.7)"}, {"measurement": "Gastroesophageal reflux disease (ADR), subjects n (%)", "setting": "healthy subjects; SAD single 500 mg tablet", "result": 0}, {"measurement": "Headache (ADR), number of events", "setting": "healthy subjects; SAD single 500 mg tablet", "result": 2}, {"measurement": "Headache (ADR), subjects n (%)", "setting": "healthy subjects; SAD single 500 mg tablet", "result": "2 (33.3)"}, {"measurement": "Hypersensitivity (ADR), number of events", "setting": "healthy subjects; SAD single 500 mg tablet", "result": 1}, {"measurement": "Hypersensitivity (ADR), subjects n (%)", "setting": "healthy subjects; SAD single 500 mg tablet", "result": "1 (16.7)"}, {"measurement": "Hypotension (ADR), number of events", "setting": "healthy subjects; SAD single 500 mg tablet", "result": 1}, {"measurement": "Hypotension (ADR), subjects n (%)", "setting": "healthy subjects; SAD single 500 mg tablet", "result": "1 (16.7)"}, {"measurement": "Malaise (ADR), subjects n (%)", "setting": "healthy subjects; SAD single 500 mg tablet", "result": 0}, {"measurement": "Nausea (ADR), number of events", "setting": "healthy subjects; SAD single 500 mg tablet", "result": 5}, {"measurement": "Nausea (ADR), subjects n (%)", "setting": "healthy subjects; SAD single 500 mg tablet", "result": "5 (83.3)"}, {"measurement": "Neutropenia (ADR), subjects n (%)", "setting": "healthy subjects; SAD single 500 mg tablet", "result": 0}, {"measurement": "Oropharyngeal pain (ADR), number of events", "setting": "healthy subjects; SAD single 500 mg tablet", "result": 1}, {"measurement": "Oropharyngeal pain (ADR), subjects n (%)", "setting": "healthy subjects; SAD single 500 mg tablet", "result": "1 (16.7)"}, {"measurement": "Photosensitivity reaction (ADR), subjects n (%)", "setting": "healthy subjects; SAD single 500 mg tablet", "result": 0}, {"measurement": "Subjects with ADRs, n (%)", "setting": "healthy subjects; SAD single 500 mg tablet", "result": "6 (100)"}, {"measurement": "Tachycardia (ADR), number of events", "setting": "healthy subjects; SAD single 500 mg tablet", "result": 1}, {"measurement": "Tachycardia (ADR), subjects n (%)", "setting": "healthy subjects; SAD single 500 mg tablet", "result": "1 (16.7)"}, {"measurement": "Vertigo (ADR), number of events", "setting": "healthy subjects; SAD single 500 mg tablet", "result": 1}, {"measurement": "Vertigo (ADR), subjects n (%)", "setting": "healthy subjects; SAD single 500 mg tablet", "result": "1 (16.7)"}, {"measurement": "Vomiting (ADR), number of events", "setting": "healthy subjects; SAD single 500 mg tablet", "result": 2}, {"measurement": "Vomiting (ADR), subjects n (%)", "setting": "healthy subjects; SAD single 500 mg tablet", "result": "2 (33.3)"}, {"measurement": "ADRs, number of events", "setting": "healthy subjects; SAD single 600 mg capsule", "result": 15}, {"measurement": "Abdominal discomfort (ADR), number of events", "setting": "healthy subjects; SAD single 600 mg capsule", "result": 1}, {"measurement": "Abdominal discomfort (ADR), subjects n (%)", "setting": "healthy subjects; SAD single 600 mg capsule", "result": "1 (16.7)"}, {"measurement": "Abdominal distension (ADR), subjects n (%)", "setting": "healthy subjects; SAD single 600 mg capsule", "result": 0}, {"measurement": "Abdominal pain (ADR), subjects n (%)", "setting": "healthy subjects; SAD single 600 mg capsule", "result": 0}, {"measurement": "Abdominal pain upper (ADR), subjects n (%)", "setting": "healthy subjects; SAD single 600 mg capsule", "result": 0}, {"measurement": "Constipation (ADR), subjects n (%)", "setting": "healthy subjects; SAD single 600 mg capsule", "result": 0}, {"measurement": "Decreased appetite (ADR), subjects n (%)", "setting": "healthy subjects; SAD single 600 mg capsule", "result": 0}, {"measurement": "Diarrhea (ADR), number of events", "setting": "healthy subjects; SAD single 600 mg capsule", "result": 2}, {"measurement": "Diarrhea (ADR), subjects n (%)", "setting": "healthy subjects; SAD single 600 mg capsule", "result": "2 (33.3)"}, {"measurement": "Dysgeusia (ADR), subjects n (%)", "setting": "healthy subjects; SAD single 600 mg capsule", "result": 0}, {"measurement": "Epigastric discomfort (ADR), subjects n (%)", "setting": "healthy subjects; SAD single 600 mg capsule", "result": 0}, {"measurement": "Gastroesophageal reflux disease (ADR), subjects n (%)", "setting": "healthy subjects; SAD single 600 mg capsule", "result": 0}, {"measurement": "Headache (ADR), number of events", "setting": "healthy subjects; SAD single 600 mg capsule", "result": 1}, {"measurement": "Headache (ADR), subjects n (%)", "setting": "healthy subjects; SAD single 600 mg capsule", "result": "1 (16.7)"}, {"measurement": "Hypersensitivity (ADR), subjects n (%)", "setting": "healthy subjects; SAD single 600 mg capsule", "result": 0}, {"measurement": "Hypotension (ADR), subjects n (%)", "setting": "healthy subjects; SAD single 600 mg capsule", "result": 0}, {"measurement": "Malaise (ADR), subjects n (%)", "setting": "healthy subjects; SAD single 600 mg capsule", "result": 0}, {"measurement": "Nausea (ADR), number of events", "setting": "healthy subjects; SAD single 600 mg capsule", "result": 6}, {"measurement": "Nausea (ADR), subjects n (%)", "setting": "healthy subjects; SAD single 600 mg capsule", "result": "5 (83.3)"}, {"measurement": "Neutropenia (ADR), subjects n (%)", "setting": "healthy subjects; SAD single 600 mg capsule", "result": 0}, {"measurement": "Oropharyngeal pain (ADR), subjects n (%)", "setting": "healthy subjects; SAD single 600 mg capsule", "result": 0}, {"measurement": "Photosensitivity reaction (ADR), number of events", "setting": "healthy subjects; SAD single 600 mg capsule", "result": 1}, {"measurement": "Photosensitivity reaction (ADR), subjects n (%)", "setting": "healthy subjects; SAD single 600 mg capsule", "result": "1 (16.7)"}, {"measurement": "Subjects with ADRs, n (%)", "setting": "healthy subjects; SAD single 600 mg capsule", "result": "5 (83.3)"}, {"measurement": "Tachycardia (ADR), subjects n (%)", "setting": "healthy subjects; SAD single 600 mg capsule", "result": 0}, {"measurement": "Vertigo (ADR), subjects n (%)", "setting": "healthy subjects; SAD single 600 mg capsule", "result": 0}, {"measurement": "Vomiting (ADR), number of events", "setting": "healthy subjects; SAD single 600 mg capsule", "result": 4}, {"measurement": "Vomiting (ADR), subjects n (%)", "setting": "healthy subjects; SAD single 600 mg capsule", "result": "4 (66.7)"}, {"measurement": "subjects with nausea and vomiting, percentage", "setting": "healthy subjects; SAD starting dose group (100 mg, 150 mL solution)", "result": 83.3, "unit": "%"}, {"measurement": "ADRs, number of events", "setting": "healthy subjects; [2]", "result": 68}, {"measurement": "TEAEs, number of events", "setting": "healthy subjects; [2]", "result": 90}, {"measurement": "subjects with TEAEs, number", "setting": "healthy subjects; [2]", "result": 23}, {"measurement": "subjects with TEAEs, percentage", "setting": "healthy subjects; [2]", "result": 77, "unit": "%"}, {"measurement": "subjects with ADRs, percentage", "setting": "healthy subjects; capsule group (after formulation change)", "result": 50, "unit": "%"}, {"measurement": "subjects with ADRs, percentage", "setting": "healthy subjects; solution group", "result": 83, "unit": "%"}, {"measurement": "severe, life‐threatening, or fatal ADRs", "setting": "healthy subjects; across the study (SAD and MAD)", "result": "no severe, life‐threatening, or fatal ADRs"}, {"measurement": "severity of most ADRs", "setting": "healthy subjects; across the study (SAD and MAD)", "result": "mild in severity"}, {"measurement": "severe or serious adverse events", "setting": "healthy subjects; single oral dose up to 600 mg and multiple oral doses up to 200 mg twice daily for 14 days", "result": "No severe or serious adverse events were observed; also recorded: No severe or serious AEs were observed"}, {"measurement": "Papp", "setting": "[1]", "result": "76.7 ± 10.6", "unit": "nm/s"}, {"measurement": "maximum recommended starting dose for a 60 kg adult", "setting": "monkeys; calculated from NOAEL in monkeys, safety factor = 10", "result": 154.8, "unit": "mg"}, {"measurement": "clinical observation in toxicity study", "setting": "monkeys; monkeys, concluded not to be an adverse event, transient", "result": "vomiting was observed"}]}]}
